{"source": "paper PMC11047177", "about": "(ESMO Open, 2024)", "key": {"[1]": {"system": "SW1990 and A427 xenograft", "test": "Preclinical mouse xenograft models", "assay_type": "in vivo", "details": "corresponding to a 70% (or greater) inhibition of plasma SDMA; data not shown"}, "[2]": {"test": "Plasma PF-06939999 pharmacokinetics, noncompartmental", "assay_type": "in vivo, human", "method_in_brief": "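Test compound given orally on an empty stomach. Part 1 had intensive plasma sampling on cycle 1 day 1 and day 15; part 2 had sparse sampling. Plasma was assayed by a validated method with LLOQ 0.250 ng/ml; values below LLOQ were set to zero for summaries. Noncompartmental analysis was done within a dosing interval. Rac was based on AUCτ. Parameters were summarised by dose, cycle and day as geometric means.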"}, "PRMT5": {"biological_target": "PRMT5 (Homo sapiens, UniProt O14744)", "sequence (O14744 whole entry)": "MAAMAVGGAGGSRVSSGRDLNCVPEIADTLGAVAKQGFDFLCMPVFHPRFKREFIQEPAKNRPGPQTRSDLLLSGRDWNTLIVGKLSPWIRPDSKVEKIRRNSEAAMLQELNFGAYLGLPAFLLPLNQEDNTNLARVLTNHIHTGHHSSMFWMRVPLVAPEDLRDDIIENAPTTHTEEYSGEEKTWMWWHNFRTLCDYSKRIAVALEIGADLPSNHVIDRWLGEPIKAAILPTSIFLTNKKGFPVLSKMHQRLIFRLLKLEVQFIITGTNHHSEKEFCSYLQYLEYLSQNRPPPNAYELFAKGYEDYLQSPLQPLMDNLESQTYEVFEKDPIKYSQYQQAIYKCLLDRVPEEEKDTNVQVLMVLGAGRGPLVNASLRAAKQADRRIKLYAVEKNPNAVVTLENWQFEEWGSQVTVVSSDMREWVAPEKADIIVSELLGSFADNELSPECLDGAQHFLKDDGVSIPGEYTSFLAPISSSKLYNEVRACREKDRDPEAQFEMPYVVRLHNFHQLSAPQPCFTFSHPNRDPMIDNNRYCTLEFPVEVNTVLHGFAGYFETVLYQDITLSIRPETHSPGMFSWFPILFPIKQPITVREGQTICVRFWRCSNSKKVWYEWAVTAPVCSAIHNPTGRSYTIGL", "sequence (Q9BQA1 whole entry partner)": "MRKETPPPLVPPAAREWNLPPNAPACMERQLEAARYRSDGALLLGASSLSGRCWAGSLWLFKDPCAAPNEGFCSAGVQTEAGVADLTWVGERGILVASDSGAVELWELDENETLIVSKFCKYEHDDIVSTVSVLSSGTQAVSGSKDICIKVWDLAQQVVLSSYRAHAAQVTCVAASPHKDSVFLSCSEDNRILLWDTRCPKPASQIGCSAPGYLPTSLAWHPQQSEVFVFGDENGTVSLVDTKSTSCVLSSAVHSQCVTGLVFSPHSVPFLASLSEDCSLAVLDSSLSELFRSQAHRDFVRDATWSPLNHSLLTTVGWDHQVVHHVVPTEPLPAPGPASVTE", "test": "Plasma SDMA pharmacodynamics by LC/MS", "assay_type": "in vivo", "method_in_brief": "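Plasma SDMA, a catabolic product of PRMT5 activity, was measured by LC/MS during oral test-compound dosing. Part 1 samples: pre-dose, 2 and 6 h on C1D1; 12 h C1D1 or pre-dose C1D2; pre-dose C1D8; pre-dose, 2 and 6 h on C1D15; pre-dose C1D22, C2D1 and C3D1. Part 2 samples: pre-dose C1D1, C1D8, C1D15, C1D22, C2D1, C3D1 and end of treatment.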"}, "[3]": {"system": "non-small-cell lung cancer (NSCLC) cells", "details": "in vitro; cited from earlier work"}, "[4]": {"system": "selected locally advanced or metastatic solid tumors", "test": "Tumor response by RECIST v1.1", "assay_type": "in vivo, human", "details": "for Duration of response (DoR): part 1"}}, "note": "“Also recorded” adds a separate entry of the source."}
{"smiles": "Cc1ncnc2c1ccn2[C@@H]1C[C@H](Oc2cc(C(F)F)c(F)c3c2CNCC3)[C@@H](O)[C@H]1O", "note": "[PF-06939999]", "values": [{"measurement": "Tumor growth inhibition", "setting": "[1]", "result": "~100", "unit": "%"}, {"measurement": "Dose dependence of exposure (AUCτ and Cmax)", "setting": "[2]; 0.5 mg q.d. to 6 mg b.i.d.", "result": "exposure increased with dose; also recorded: increased in a dose-dependent manner"}, {"measurement": "Variability of AUCτ", "setting": "[2]; RP2D, 6 mg q.d.", "result": 38, "unit": "%"}, {"measurement": "Variability of Cmax", "setting": "[2]; RP2D, 6 mg q.d.", "result": 26, "unit": "%"}, {"measurement": "Time to steady-state PK", "setting": "[2]; b.i.d. and q.d. regimens", "result": "≤ 15", "unit": "days"}, {"measurement": "Effective half-life", "setting": "[2]; indicated by Rac after b.i.d. dosing", "result": "> 24", "unit": "h"}, {"measurement": "Plasma SDMA inhibition", "setting": "PRMT5; 14-28 days post-dose, 0.5 mg q.d. or b.i.d.", "result": "~60", "unit": "%"}, {"measurement": "Plasma SDMA inhibition", "setting": "PRMT5; RP2D, 6 mg q.d.", "result": "around 80%"}, {"measurement": "Anti-proliferative activity", "setting": "[3]", "result": "demonstrated anti-proliferative activity"}, {"measurement": "Objective response rate", "setting": "[4]; part 1 + part 2, 3/54 patients", "result": 6, "unit": "%"}, {"measurement": "Stable disease", "setting": "[4]; part 1 + part 2, 19 patients, response-assessable population (44 patients)", "result": 43.2, "unit": "%"}, {"measurement": "Confirmed PRs", "setting": "[4]; part 1, 28 patients treated, two patients (HNSCC 2 mg b.i.d., NSCLC 4 mg b.i.d.)", "result": 7, "unit": "%"}, {"measurement": "Duration of response (DoR)", "setting": "[4]; confirmed responder with HNSCC, 2 mg b.i.d.", "result": 4, "unit": "months"}, {"measurement": "Duration of response (DoR)", "setting": "[4]; confirmed responder with NSCLC, 4 mg b.i.d.", "result": 5, "unit": "months"}, {"measurement": "Progressive disease", "setting": "[4]; part 2, 26 patients, 6 mg q.d., 8 patients", "result": 31, "unit": "%"}, {"measurement": "Disease control", "setting": "[4]; part 2, 26 patients, 6 mg q.d., 11 patients", "result": 42, "unit": "%"}, {"measurement": "Confirmed PR", "setting": "[4]; part 2, 26 patients, 6 mg q.d., one patient with NSCLC", "result": 4, "unit": "%"}]}
